Data taken from ChEMBL document CHEMBL4190396, “Discovery of Novel Small-Molecule Inhibitors of NF-κB Signaling with Antiinflammatory and Anticancer Properties” (J Med Chem, 2018).
Calls of active or inactive are those of the source. No cut-off for these calls is given here.

Assays:
RAW264.7 [1] = test: Inhibition of LPS-induced JNK phosphorylation in mouse RAW264.7 cells at 1 to 10 uM preincubated for 1 hr followed by LPS stimulation for 15 to 30 mins by Western blot method; type: cell-based
Summary of the method: (§1)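 RAW 264.7 cells, 3×10^6 per dish overnight, pretreated 1 h with 1, 5 or 10 µM, then LPS 100 ng/mL for 15 or 30 min; nuclear/cytoplasmic lysates (20–30 µg) run on 10% SDS-PAGE, immunoblotted for phospho/total proteins, GAPDH loading control, ECL, densitometry; three independent experiments.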

[2] = biological target: Tumor necrosis factor receptor superfamily member 1A (Homo sapiens, UniProt P19438); test: Inhibition of TNFR in TLR null HEK-blue cells assessed as decrease in TNFalpha-stimulated NF-kappaB activation-mediated SEAP production after 24 hrs by Quanti-blue-based assay; type: cell-based
HeLa [3] = test: Cell cycle arrest in human HeLa cells assessed as accumulation at S phase at 5 uM after 24 hrs by propidium iodide staining based flow cytometry (reference value: 34.9%); type: functional
Summary of the method: (§2)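 HeLa cells, 3×10^5/well, attached overnight, switched to serum-free medium for synchronisation, then DMSO or 5, 10, 20 µM for 24 h; cells fixed, PI-stained, G0/G1, S and G2/M fractions by flow cytometry; n = 3, mean ± SD.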

RAW264.7 [4] = test: Inhibition of LPS-induced ERK phosphorylation in mouse RAW264.7 cells at 1 to 10 uM preincubated for 1 hr followed by LPS stimulation for 15 to 30 mins by Western blot method; type: cell-based; summary of the method: as §1
HeLa [5] = test: Cell cycle arrest in human HeLa cells assessed as accumulation at S phase at 20 uM after 24 hrs by propidium iodide staining based flow cytometry (reference value: 34.9%); type: functional; summary of the method: as §2
RAW264.7 [6] = test: Inhibition of LPS-induced PI3K-mediated AKT phosphorylation in mouse RAW264.7 cells at 1 to 10 uM preincubated for 1 hr followed by LPS stimulation for 15 to 30 mins by Western blot method; type: cell-based; summary of the method: as §1
HeLa [7] = test: Cell cycle arrest in human HeLa cells assessed as accumulation at G0/G1 phase at 20 uM after 24 hrs by propidium iodide staining based flow cytometry (reference value: 49.4%); type: functional; summary of the method: as §2
[8] = biological target: Toll-like receptor 8 (Homo sapiens) (UniProt Q9NR97); test: Antagonist activity at human TLR8 expressed in HEK293 cells assessed as decrease in R848-induced NF-kappaB activation-mediated SEAP production at 10^-9 to 10^-5 M after 24 hrs by Quanti-blue-based assay; type: cell-based
Summary of the method: (§3)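 HEK293 cells stably carrying a human TLR plus an NF-κB-driven SEAP reporter, seeded 5×10^4/well for 24 h at 37 °C, then stimulated: Pam3CSK4 100 µg/mL (TLR1/2), Pam2CSK4 100 µg/mL, poly I:C 5 µg/mL (TLR3), LPS 20 ng/mL (TLR4), flagellin 100 ng/mL (TLR5), R848 1 µg/mL (TLR7, TLR8), CpG-ODN2006 1 µg/mL (TLR9). After 24 h with compound, supernatant mixed with QUANTI-Blue, 1 h 37 °C, OD 620 nm.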

HEK293 = test: Cytotoxicity against HEK293 cells expressing human TLR7 assessed as reduction in cell viability up to 20 uM after 24 hrs by WST-1 assay; type: cell-based; conditions: hek293, 24 h
Summary of the method: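 HEK hTLR7 cells seeded 5×10^4/well, 24 h, then exposed to a concentration series for 24 h; WST-1 reagent added at 37 °C until colour developed (30 min–2 h), absorbance 450 nm.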

[9] = biological target: Tyrosine-protein kinase SYK (Homo sapiens) (UniProt P43405); test: Inhibition of wild-type human partial length SYK (D354 to N635 residues) expressed in bacterial expression system assessed as residual activity at 10 uM by Kinomescan method
[10] = biological target: Toll-like receptor 4 (Homo sapiens) (UniProt O00206); test: Antagonist activity at human TLR4 expressed in HEK293 cells assessed as decrease in LPS-induced NF-kappaB activation-mediated SEAP production at 10^-9 to 10^-5 M after 24 hrs by Quanti-blue-based assay; type: cell-based; summary of the method: as §3
[11] = biological target: Interleukin-1 receptor type 1 (Homo sapiens, UniProt P14778); test: Inhibition of IL1R in TLR null HEK-blue cells assessed as decrease in IL-1beta-stimulated NF-kappaB activation-mediated SEAP production after 24 hrs by Quanti-blue-based assay; type: cell-based
[12] = biological target: Toll-like receptor 1/2 (Homo sapiens) (UniProt O60603+Q15399); test: Antagonist activity at human TLR1/2 expressed in HEK293 cells assessed as decrease in Pam3CSK4-induced NF-kappaB activation-mediated SEAP production at 10^-9 to 10^-5 M after 24 hrs by Quanti-blue-based assay; type: cell-based; summary of the method: as §3
[13] = biological target: Toll-like receptor 5 (Homo sapiens) (UniProt O60602); test: Antagonist activity at human TLR5 expressed in HEK293 cells assessed as decrease in flagellin-induced NF-kappaB activation-mediated SEAP production at 10^-9 to 10^-5 M after 24 hrs by Quanti-blue-based assay; type: cell-based; summary of the method: as §3
HeLa [14] = test: Cell cycle arrest in human HeLa cells assessed as accumulation at G0/G1 phase at 5 uM after 24 hrs by propidium iodide staining based flow cytometry (reference value: 49.4%); type: functional; summary of the method: as §2
[15] = biological target: Mitogen-activated protein kinase 15 (Homo sapiens) (UniProt Q8TD08); test: Inhibition of wild-type human partial length ERK8 (M1 to P437 residues) expressed in bacterial expression system assessed as residual activity at 20 uM by Kinomescan method relative to control
HeLa [16] = test: Cell cycle arrest in human HeLa cells assessed as accumulation at G2/M phase at 20 uM after 24 hrs by propidium iodide staining based flow cytometry (reference value: 15.7%); type: functional; summary of the method: as §2

Sequence of Toll-like receptor 8 (Homo sapiens) (Q9NR97 whole entry): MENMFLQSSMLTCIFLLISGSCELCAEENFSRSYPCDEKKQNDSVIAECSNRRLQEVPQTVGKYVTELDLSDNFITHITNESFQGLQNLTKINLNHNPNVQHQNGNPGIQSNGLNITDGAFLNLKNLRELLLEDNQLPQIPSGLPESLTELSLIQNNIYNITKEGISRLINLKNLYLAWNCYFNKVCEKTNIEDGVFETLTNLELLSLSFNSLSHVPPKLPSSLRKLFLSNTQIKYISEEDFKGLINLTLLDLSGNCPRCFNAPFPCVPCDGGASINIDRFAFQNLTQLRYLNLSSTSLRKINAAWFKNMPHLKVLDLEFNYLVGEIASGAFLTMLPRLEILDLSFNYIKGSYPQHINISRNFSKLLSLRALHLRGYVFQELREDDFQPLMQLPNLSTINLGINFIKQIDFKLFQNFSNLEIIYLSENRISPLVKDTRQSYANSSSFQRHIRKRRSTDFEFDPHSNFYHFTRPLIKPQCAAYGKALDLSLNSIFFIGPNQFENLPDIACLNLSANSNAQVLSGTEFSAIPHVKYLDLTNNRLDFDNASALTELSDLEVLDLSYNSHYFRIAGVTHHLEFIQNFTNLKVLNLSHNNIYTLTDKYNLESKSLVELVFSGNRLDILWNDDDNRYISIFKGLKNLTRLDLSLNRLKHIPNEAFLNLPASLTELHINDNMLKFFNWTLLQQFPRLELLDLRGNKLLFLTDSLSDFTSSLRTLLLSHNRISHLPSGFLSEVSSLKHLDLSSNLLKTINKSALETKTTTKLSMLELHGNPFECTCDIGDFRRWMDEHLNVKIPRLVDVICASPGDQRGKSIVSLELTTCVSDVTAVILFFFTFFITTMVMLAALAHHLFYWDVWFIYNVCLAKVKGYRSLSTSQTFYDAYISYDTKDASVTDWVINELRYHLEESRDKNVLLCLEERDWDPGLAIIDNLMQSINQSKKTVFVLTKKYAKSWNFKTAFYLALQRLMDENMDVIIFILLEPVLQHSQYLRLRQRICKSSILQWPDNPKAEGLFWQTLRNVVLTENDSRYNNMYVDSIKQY
Sequence of Interleukin-1 receptor type 1 (P14778 whole entry): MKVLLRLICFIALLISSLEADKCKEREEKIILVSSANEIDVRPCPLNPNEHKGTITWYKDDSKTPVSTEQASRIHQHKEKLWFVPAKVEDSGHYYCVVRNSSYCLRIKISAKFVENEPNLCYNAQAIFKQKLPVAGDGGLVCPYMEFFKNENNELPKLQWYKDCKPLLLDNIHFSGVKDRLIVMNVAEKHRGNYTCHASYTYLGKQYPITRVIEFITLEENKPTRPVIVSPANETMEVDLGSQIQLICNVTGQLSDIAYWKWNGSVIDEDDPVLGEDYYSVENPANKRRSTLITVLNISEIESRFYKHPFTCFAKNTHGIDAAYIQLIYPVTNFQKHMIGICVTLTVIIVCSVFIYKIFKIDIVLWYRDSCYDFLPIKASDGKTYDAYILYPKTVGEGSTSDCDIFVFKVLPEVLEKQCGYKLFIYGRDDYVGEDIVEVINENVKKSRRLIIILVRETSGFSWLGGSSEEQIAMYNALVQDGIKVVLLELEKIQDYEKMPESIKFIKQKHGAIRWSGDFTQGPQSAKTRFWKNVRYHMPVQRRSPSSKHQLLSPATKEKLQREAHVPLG
Sequence of Mitogen-activated protein kinase 15 (Homo sapiens) (Q8TD08 whole entry, the tested form may be a part): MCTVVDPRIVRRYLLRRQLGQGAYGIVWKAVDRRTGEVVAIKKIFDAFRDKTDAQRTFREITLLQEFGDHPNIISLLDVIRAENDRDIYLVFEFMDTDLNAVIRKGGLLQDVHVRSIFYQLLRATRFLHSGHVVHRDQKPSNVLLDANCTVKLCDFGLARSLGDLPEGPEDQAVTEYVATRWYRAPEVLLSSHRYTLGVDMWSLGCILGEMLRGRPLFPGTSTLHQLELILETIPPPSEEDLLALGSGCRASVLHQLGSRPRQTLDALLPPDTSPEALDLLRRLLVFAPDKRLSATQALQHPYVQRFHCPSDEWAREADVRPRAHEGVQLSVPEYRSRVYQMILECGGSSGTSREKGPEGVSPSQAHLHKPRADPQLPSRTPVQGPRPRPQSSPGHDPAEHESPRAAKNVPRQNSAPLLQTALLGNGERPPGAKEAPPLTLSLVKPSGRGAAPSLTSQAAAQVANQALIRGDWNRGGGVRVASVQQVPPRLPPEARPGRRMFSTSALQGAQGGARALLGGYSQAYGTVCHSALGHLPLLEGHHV
Sequence of Toll-like receptor 4 (Homo sapiens) (O00206 whole entry): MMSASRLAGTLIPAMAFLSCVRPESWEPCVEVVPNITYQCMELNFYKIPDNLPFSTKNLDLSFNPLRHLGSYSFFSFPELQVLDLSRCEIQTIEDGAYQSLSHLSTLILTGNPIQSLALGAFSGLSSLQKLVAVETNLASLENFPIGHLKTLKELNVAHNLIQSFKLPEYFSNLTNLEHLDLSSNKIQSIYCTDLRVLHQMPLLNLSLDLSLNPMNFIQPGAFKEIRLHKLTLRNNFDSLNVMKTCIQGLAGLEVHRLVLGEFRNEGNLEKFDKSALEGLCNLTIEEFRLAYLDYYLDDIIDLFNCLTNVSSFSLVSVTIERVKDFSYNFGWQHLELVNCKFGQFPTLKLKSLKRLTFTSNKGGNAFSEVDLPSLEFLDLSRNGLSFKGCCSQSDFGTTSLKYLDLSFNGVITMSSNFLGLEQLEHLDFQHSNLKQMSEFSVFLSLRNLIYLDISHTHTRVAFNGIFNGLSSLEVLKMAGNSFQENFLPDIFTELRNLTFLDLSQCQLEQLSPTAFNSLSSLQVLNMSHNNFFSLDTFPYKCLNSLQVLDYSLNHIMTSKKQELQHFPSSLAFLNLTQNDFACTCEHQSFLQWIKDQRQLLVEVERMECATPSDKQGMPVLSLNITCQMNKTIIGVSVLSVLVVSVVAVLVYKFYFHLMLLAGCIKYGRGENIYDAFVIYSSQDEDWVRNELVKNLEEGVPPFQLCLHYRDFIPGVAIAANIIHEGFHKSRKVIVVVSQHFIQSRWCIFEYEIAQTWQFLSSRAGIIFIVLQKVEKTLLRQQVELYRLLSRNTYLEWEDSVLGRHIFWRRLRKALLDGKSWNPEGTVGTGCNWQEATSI
Sequence of Toll-like receptor 5 (Homo sapiens) (O60602 whole entry): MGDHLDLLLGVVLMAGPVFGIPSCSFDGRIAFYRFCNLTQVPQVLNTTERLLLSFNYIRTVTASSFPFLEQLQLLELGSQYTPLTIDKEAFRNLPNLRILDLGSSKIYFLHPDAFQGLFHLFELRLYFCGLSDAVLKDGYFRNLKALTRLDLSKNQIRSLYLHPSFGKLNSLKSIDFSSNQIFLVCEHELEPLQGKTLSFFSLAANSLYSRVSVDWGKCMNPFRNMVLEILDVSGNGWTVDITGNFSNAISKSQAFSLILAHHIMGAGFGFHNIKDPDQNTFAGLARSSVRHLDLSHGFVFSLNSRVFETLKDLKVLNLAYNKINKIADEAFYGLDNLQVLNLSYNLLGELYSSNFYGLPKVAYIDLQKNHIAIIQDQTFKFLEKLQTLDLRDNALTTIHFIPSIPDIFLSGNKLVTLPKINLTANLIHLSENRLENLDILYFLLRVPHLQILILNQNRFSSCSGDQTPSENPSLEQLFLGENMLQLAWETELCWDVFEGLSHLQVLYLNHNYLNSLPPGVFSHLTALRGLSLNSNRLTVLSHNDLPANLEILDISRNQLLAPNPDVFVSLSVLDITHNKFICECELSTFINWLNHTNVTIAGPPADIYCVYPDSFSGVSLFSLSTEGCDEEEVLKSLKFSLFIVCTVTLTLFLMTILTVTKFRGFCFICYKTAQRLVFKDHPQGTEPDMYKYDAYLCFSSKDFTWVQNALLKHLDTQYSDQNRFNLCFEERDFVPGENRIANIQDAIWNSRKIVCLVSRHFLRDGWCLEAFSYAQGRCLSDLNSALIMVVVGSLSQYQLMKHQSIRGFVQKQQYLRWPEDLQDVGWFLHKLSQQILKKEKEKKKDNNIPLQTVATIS
Sequence of Tumor necrosis factor receptor superfamily member 1A (P19438 whole entry): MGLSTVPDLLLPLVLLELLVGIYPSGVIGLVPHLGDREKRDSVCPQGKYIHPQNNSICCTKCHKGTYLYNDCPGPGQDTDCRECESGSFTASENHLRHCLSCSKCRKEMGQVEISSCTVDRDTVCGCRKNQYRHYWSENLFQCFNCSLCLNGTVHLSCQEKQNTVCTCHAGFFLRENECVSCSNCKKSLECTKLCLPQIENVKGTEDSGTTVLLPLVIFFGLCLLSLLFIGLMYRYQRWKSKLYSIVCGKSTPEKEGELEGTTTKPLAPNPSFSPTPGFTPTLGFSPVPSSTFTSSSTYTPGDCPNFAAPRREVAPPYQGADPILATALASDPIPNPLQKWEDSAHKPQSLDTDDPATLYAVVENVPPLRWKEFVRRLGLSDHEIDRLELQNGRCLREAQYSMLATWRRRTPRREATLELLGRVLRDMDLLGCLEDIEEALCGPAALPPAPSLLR

O=C(NNC(=O)c1csc(-c2ccc(Cl)cc2Cl)n1)c1ccccn1
inhibition (RAW264.7 [1]): inactive | IC50 [2]: 0.77 µM | Activity (HeLa [3]): 48.4% | inhibition (RAW264.7 [4]): inactive | Activity (HeLa [5]): 29.1% | inhibition (RAW264.7 [6]): Active | Activity (HeLa [7]): 67% | inhibition [8]: Active | Activity (HEK293): Non-Toxic | inhibition [9]: inactive | inhibition [10]: Active | IC50 [11]: 0.72 µM | inhibition [12]: Active | inhibition [13]: Active | Activity (HeLa [14]): 37.8% | Activity [15]: 44% | Activity (HeLa [16]): 3.9%
